According to ChEMBL document CHEMBL4765452, “Discovery of (E)-N-(4-methyl-5-(3-(2-(pyridin-2-yl)vinyl)-1H-indazol-6-yl)thiazol-2-yl)-2-(4-methylpiperazin-1-yl)acetamide (IHMT-TRK-284) as a novel orally available type II TRK kinase inhibitor capable of overcoming multiple resistant mutants” (Eur J Med Chem, 2020):

What was measured:
[1] = Antiproliferative activity in mouse BAF3 cells assessed as growth inhibition after 72 hrs by CCK8 assay; format: cell-based
Procedure, shortened: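 TEL- or LMNA-fusion isogenic BaF3 lines grown in RPMI 1640 with 10% FBS and 1% penicillin/streptomycin at 37 °C, 5% CO₂; suspension cells collected by spinning at 800 rpm for 4 min before use; growth inhibition scored as GI₅₀.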

[2] = molecular target: T1, High affinity nerve growth factor receptor (Homo sapiens, UniProt P04629); test: Inhibition of wild type TEL fused TRKA (unknown origin) transfected in mouse BAF3 cells assessed as growth inhibition after 72 hrs by CCK8 assay; format: cell-based
Target sequence in this assay (P04629 33-796 limits assumed): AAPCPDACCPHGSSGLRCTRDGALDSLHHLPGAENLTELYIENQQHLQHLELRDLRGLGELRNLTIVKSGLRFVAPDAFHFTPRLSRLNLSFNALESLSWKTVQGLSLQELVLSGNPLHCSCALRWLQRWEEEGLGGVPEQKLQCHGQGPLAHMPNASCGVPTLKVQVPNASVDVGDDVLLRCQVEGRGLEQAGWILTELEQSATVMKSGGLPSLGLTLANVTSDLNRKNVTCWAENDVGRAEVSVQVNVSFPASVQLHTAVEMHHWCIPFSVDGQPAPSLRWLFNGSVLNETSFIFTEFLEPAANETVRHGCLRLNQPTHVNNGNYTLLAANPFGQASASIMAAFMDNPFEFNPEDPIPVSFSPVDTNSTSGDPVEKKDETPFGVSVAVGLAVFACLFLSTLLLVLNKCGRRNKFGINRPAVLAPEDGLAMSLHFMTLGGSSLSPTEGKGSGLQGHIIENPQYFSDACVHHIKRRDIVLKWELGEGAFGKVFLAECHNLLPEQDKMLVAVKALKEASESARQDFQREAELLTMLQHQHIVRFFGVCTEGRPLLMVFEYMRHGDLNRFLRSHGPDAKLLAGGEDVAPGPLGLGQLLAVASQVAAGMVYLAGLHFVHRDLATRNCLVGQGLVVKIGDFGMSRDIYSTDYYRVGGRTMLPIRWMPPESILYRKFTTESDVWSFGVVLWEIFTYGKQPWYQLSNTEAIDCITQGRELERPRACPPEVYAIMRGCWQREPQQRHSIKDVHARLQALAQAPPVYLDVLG

[3] = molecular target: T1, High affinity nerve growth factor receptor; test: Inhibition of LMNA fused TRKA (unknown origin) transfected in mouse BAF3 cells assessed as growth inhibition after 72 hrs by CCK8 assay; format: cell-based
Target sequence in this assay (P04629 33-796 limits assumed): as above

[4] = molecular target: High affinity nerve growth factor receptor (Homo sapiens, UniProt P04629, G595R); test: Inhibition of LMNA fused TRKA G595R mutant (unknown origin) transfected in mouse BaF3 cells assessed as reduction in phosphorylation at Y490 residue after 2 hrs by Western blot analysis; format: cell-based
Chain of High affinity nerve growth factor receptor (Homo sapiens, UniProt P04629, G595R) (P04629 33-796 G595R limits assumed): as the sequence (P04629 33-796 limits assumed) above, with G563R counted along it

KM12-Luc = test: Induction of apoptosis in human KM-12-LUC cells assessed as increase in cleaved PARP level after 24 hrs by Western blot analysis; format: functional, cell-based; conditions: dose 0.01-10 µM
Procedure, shortened: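 KM-12-LUC cells cultured in RPMI 1640 with 10% FBS and 1% penicillin/streptomycin at 37 °C, 5% CO2. Serially diluted compound added for 24 h. Apoptosis read by western blot for PARP cleavage, with β-actin as loading control.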

[5] = Apparent volume of distribution in mouse at 1 mg/kg, iv; format: ADME, organism-based; conditions: in vivo, read-out: Vz
[6] = Apparent clearance in mouse at 10 mg/kg, po; format: ADME, organism-based; conditions: in vivo, read-out: CLz/F (converted)
[7] = Cmax in mouse at 1 mg/kg, iv; format: ADME, organism-based; design: route intravenous, dose 1 mg/kg; conditions: in vivo
[8] = Tmax in Sprague-Dawley rat at 1 mg/kg, iv; format: ADME, organism-based; conditions: in vivo
Procedure, shortened: (§1)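 Single-dose PK in mice, Sprague Dawley rats and beagle dogs, given i.v. (1 mg/kg) or p.o. (10 mg/kg mice and rats; 5 mg/kg dogs). AUC0-t, T1/2, Tmax and oral bioavailability (F) derived from plasma profiles.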

[9] = Tmax in Sprague-Dawley rat at 10 mg/kg, po; format: ADME, organism-based; conditions: in vivo; procedure, shortened: as §1
[10] = Half life in Sprague-Dawley rat at 10 mg/kg, po; format: ADME, organism-based; conditions: in vivo
[11] = Apparent volume of distribution in Sprague-Dawley rat at 10 mg/kg, po; format: ADME, organism-based; conditions: in vivo
[12] = AUC (0 to t) in Beagle dog at 1 mg/kg, iv; format: ADME, organism-based, Canis lupus familiaris; design: dose 1 mg/kg; conditions: in vivo
Procedure, shortened: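 Intravenous and oral arms were run in parallel in each species (mice, Sprague Dawley rats, beagle dogs). Exposure is reported as AUC0-t in ng/mL·h.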

[13] = Half life in Beagle dog at 5 mg/kg, po; format: ADME, organism-based, Canis lupus familiaris; conditions: in vivo
[14] = Apparent volume of distribution in Beagle dog at 1 mg/kg, iv; format: ADME, organism-based, Canis lupus familiaris; conditions: in vivo, read-out: Vz
[15] = Apparent volume of distribution in Beagle dog at 5 mg/kg, po; format: ADME, organism-based, Canis lupus familiaris; conditions: in vivo
[16] = Apparent clearance in Beagle dog at 5 mg/kg, po; format: ADME, organism-based, Canis lupus familiaris; conditions: in vivo, read-out: CLz/F (converted)
[17] = Cmax in Beagle dog at 1 mg/kg, iv; format: ADME, organism-based, Canis lupus familiaris; design: route intravenous, dose 1 mg/kg; conditions: in vivo
BaF3 [18] = test: Antitumor activity against mouse BAF3 cells harboring TEL fused TRKB allografted in nude mouse assessed as tumor growth inhibition at 80 mg/kg, po administered once daily for 10 days relative to control; format: functional; conditions: 240 h, time 10 day, read-out: TGI
Procedure, shortened: (§2)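 Nu/nu mice given 1 million BaF3 cells (TEL-TRKA, TEL-TRKB, TEL-TRKC, LMNA-TRKA-F589L or LMNA-TRKA-G667S) in DMEM, 1:1 with matrigel, injected subcutaneously into the right flank; oral gavage began at 200–400 mm³, 5 mice per group, compound in 0.5% methylcellulose/0.4% Tween 80 in ddH₂O, 10 days; tumor volume [(W²×L)/2] and body weight recorded daily; TGI versus vehicle.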

BaF3 [19] = test: Antitumor activity against mouse BAF3 cells harboring TEL fused TRKC allografted in nude mouse assessed as tumor growth inhibition at 80 mg/kg, po administered once daily for 10 days relative to control; format: functional; conditions: 240 h, time 10 day, read-out: TGI; procedure, shortened: as §2
BaF3 [20] = test: Antitumor activity against mouse BAF3 cells harboring LMNA fused TRKA-G667S mutant allografted in nude mouse assessed as tumor growth inhibition at 80 mg/kg, po administered twice daily for 10 days relative to control; format: functional; conditions: 240 h, time 10 day, read-out: TGI; procedure, shortened: as §2
BaF3 [21] = test: Antitumor activity against mouse BAF3 cells harboring LMNA fused TRKA-G667S mutant allografted in nude mouse assessed as tumor growth inhibition at 40 mg/kg, po administered twice daily for 10 days relative to control; format: functional; conditions: 240 h, time 10 day, read-out: TGI; procedure, shortened: as §2
[22] = Toxicity in mouse xenografted with mouse BAF3 cells harboring TEL fused TRKA assessed as effect on body weight at 40 to 80 mg/kg, po administered once daily for 10 days; format: organism-based; conditions: in vivo, 240 h, dose 40-80 mg/kg/day, time 10 day
Procedure, shortened: (§3)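 nu/nu mice were given subcutaneous right-flank implants in 1:1 DMEM/matrigel: 1 million BaF3 fusion cells or 5 million KM-12-LUC cells. Oral gavage started at 150–200 mm3 (xenograft) or 200–400 mm3 (allograft). Dosing used 40 or 80 mg/kg in HKI vehicle (0.5% methylcellulose/0.4% Tween 80 in ddH2O), with 5 mice per group. Body weight was recorded daily and behaviour observed.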

[23] = molecular target: T1, High affinity nerve growth factor receptor; test: Inhibition of TRKA in human KM-12-LUC cells assessed as reduction in AKT phosphorylation at S473 residue after 2 hrs by Western blot analysis; format: cell-based, KM12-Luc
Procedure, shortened: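 KM-12-LUC (TPM3-TRKA fused colon cancer cells) grown in RPMI 1640 with 10% FBS and 1% penicillin/streptomycin at 37 °C under 5% CO2. Serially diluted compound added for 2 h. Lysates western blotted for phospho-AKT (T308/S473) and phospho-ERK1/2 (T202/Y204).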
Target sequence in this assay (P04629 whole entry, the tested form may be a part): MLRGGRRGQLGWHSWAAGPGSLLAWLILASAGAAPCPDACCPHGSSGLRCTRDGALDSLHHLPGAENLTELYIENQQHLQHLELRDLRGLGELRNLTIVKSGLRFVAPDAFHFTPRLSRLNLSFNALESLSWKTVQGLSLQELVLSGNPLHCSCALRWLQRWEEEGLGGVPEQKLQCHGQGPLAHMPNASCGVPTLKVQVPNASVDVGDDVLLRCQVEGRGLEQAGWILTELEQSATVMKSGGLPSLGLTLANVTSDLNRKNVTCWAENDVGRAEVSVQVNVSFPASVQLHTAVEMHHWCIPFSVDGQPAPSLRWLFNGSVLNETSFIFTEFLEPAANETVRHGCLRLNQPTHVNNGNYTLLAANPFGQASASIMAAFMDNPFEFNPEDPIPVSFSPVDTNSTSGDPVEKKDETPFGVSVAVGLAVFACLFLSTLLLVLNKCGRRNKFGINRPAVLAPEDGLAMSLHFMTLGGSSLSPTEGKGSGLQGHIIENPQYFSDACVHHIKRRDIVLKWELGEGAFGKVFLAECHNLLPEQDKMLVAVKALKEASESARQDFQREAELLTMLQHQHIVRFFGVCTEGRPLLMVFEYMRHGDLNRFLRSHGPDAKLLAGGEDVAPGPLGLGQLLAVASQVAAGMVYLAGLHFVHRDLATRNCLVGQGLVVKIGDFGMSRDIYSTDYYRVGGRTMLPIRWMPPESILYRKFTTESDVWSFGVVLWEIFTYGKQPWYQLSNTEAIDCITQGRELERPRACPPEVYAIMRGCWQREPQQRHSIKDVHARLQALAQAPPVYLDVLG

[24] = Toxicity in mouse xenografted with mouse BAF3 cells harboring […] TRKA-F589L mutant assessed as effect on body weight at 40 to 80 mg/kg, po administered once daily for 10 days; format: organism-based; conditions: in vivo, 240 h, dose 40-80 mg/kg/day, time 10 day; procedure, shortened: as §3
[25] = Toxicity in mouse xenografted with human […] cells assessed as effect on body weight at 40 to 80 mg/kg, po administered once daily for 10 days; format: organism-based; conditions: in vivo, 240 h, dose 40-80 mg/kg/day, time 10 day; procedure, shortened: as §3
[26] = Toxicity in mouse xenografted with mouse BAF3 cells harboring TEL fused TRKB assessed as effect on animals behaviour at 40 to 80 mg/kg, po administered once daily for 10 days; format: organism-based; conditions: in vivo, 240 h, dose 40-80 mg/kg/day, time 10 day; procedure, shortened: as §3
[27] = Toxicity in mouse xenografted with mouse BAF3 cells harboring TEL fused TRKC assessed as effect on animals behaviour at 40 to 80 mg/kg, po administered once daily for 10 days; format: organism-based; conditions: in vivo, 240 h, dose 40-80 mg/kg/day, time 10 day; procedure, shortened: as §3
[28] = Toxicity in mouse xenografted with mouse BAF3 cells harboring […] TRKA-F589L mutant assessed as effect on abnormal behaviour at 40 to 80 mg/kg, po administered once daily for 10 days; format: organism-based; conditions: in vivo, 240 h, dose 40-80 mg/kg/day, time 10 day; procedure, shortened: as §3
[29] = Toxicity in mouse xenografted with human […] cells assessed as effect on abnormal behaviour at 40 to 80 mg/kg, po administered once daily for 10 days; format: organism-based; conditions: in vivo, 240 h, dose 40-80 mg/kg/day, time 10 day; procedure, shortened: as §3

GI50 [2]: 0.0085 µM
GI50 [3]: 0.007 µM
EC50 [4]: 0.12 µM
Vd [5]: 4.93 L/kg
CL/F [6]: 108 mL/min/kg
Cmax [7]: 1110 ng/mL
Tmax [8]: 1.8 min
Tmax [9]: 4.7 h
t1/2 [10]: 2.5 h
Vz [11]: 37.364 L/kg
AUC(0-t) [12]: 323 ng·h/mL
t1/2 [13]: 11.8 h
Vd [14]: 17.5 L/kg
Vz [15]: 149.26 L/kg
CL/F [16]: 140 mL/min/kg
Cmax [17]: 284 ng/mL
EC50 [23]: < 0.03 µM
Structure (SMILES): Cc1nc(NC(=O)CN2CCN(C)CC2)sc1-c1ccc2c(/C=C/c3ccccn3)n[nH]c2c1
GI50 at 72 h [1]: 1.4 µM
Activity (KM12-Luc): Dose-dependent effect
inhibition in vivo at 80 mg/kg/day (BaF3 [18]): 92.7%
inhibition in vivo at 80 mg/kg/day (BaF3 [19]): 57.5%
inhibition in vivo at 80 mg/kg (BaF3 [20]): 89.1%
inhibition in vivo at 40 mg/kg (BaF3 [21]): 64.9%
Activity [22]: Non-Toxic
Activity [24]: Non-Toxic
Activity [25]: Non-Toxic
Activity [26]: Non-Toxic
Activity [27]: Non-Toxic
Activity [28]: Non-Toxic
Activity [29]: Non-Toxic
